According to ChEMBL document CHEMBL3272032, “Antifolate studies. Activities of 40 potential antimalarial compounds against sensitive and chlorguanide triazine resistant strains of folate-requiring bacteria and Escherichia coli” (J Med Chem, 1977):
Active and inactive are the calls of the source. No cut-off for these calls is given here.

Tests used:
Lacticaseibacillus casei [1] = test: Fold increase in resistance, ratio of IC50 for chlorguanide triazine-resistant Lactobacillus casei ATCC 7469 to IC50 for sensitive Lactobacillus casei ATCC 7469; type: functional
In short: (§1)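 Resistant substrains were made by serial transfer in rising concentrations of cycloguanil, and the most resistant isolate of each organism was used. Both strains were assayed turbidimetrically under identical conditions. FIR = IC50 of the resistant strain divided by IC50 of the sensitive parent.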

Plasmodium berghei [2] = test: Antimalarial activity against Plasmodium berghei infected in sc dosed mouse assessed as dose required to survivors for period of 60 days; type: functional
In short: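 Mice infected with a blood-induced P. berghei inoculum were given one subcutaneous dose in peanut oil. Survivors at 60 days counted as cured. The minimum curative dose is the lowest dose that cured any mouse.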

Lacticaseibacillus casei [3] = test: Antibacterial activity against sensitive Lactobacillus casei ATCC 7469 assessed as reduction in growth in presence of 0.001 ug/ml folic acid; type: functional, organism-based
In short: (§2)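 Folate-requiring strains in the medium of the earlier assay method. Folic acid was 0.002 μg/ml for S. faecium and 0.001 μg/ml for L. casei. Turbidity read on a Klett-Summerson colorimeter. IC50 is the micromolar concentration reducing growth to 50% of control. Top concentration was 1000 μg/ml, or 100 μg/ml if supply was limited.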

Lacticaseibacillus casei [4] = test: Antibacterial activity against chlorguanide triazine-resistant Lactobacillus casei ATCC 7469 assessed as reduction in growth; type: functional, organism-based
In short: (§3)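 Folate-requiring strains grown in medium with folic acid, 0.002 µg/ml for S. faecium and 0.001 µg/ml for L. casei; P. cerevisiae given folinic acid, 0.001 µg/ml. Resistant substrains came from serial transfer in rising chlorguanide triazine, and the most resistant were used. Compounds tested up to 1000 µg/ml, or 100 µg/ml when supply was limited. Growth read as Klett turbidity; IC50 is the µM concentration giving 50% growth inhibition.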

[5] = Antibacterial activity against sensitive Pediococcus cerevisiae ATCC 808 assessed as reduction; type: functional
In short: (§4)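 P. cerevisiae grown with folinic acid at 0.001 μg/ml in the earlier-described medium. Turbidity read on a Klett-Summerson colorimeter. IC50 is the micromolar concentration reducing growth to 50% of control. Top concentration was 1000 μg/ml, or 100 μg/ml when supply was limited.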

Escherichia coli [6] = test: Antibacterial activity against sensitive Escherichia coli ATCC 10536 assessed as reduction in growth; type: functional, organism-based
In short: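 Growth inhibition in Sahyun et al. medium plus 0.6% acid-hydrolyzed casein. Growth read as turbidity on a Klett-Summerson photoelectric colorimeter. IC50 is the micromolar concentration giving 50% growth inhibition. Top concentration was 1000 μg/ml, or 100 μg/ml when compound was limited.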

Plasmodium berghei [7] = test: Antimalarial activity against Plasmodium berghei infected in sc dosed mouse assessed as active dose required to increase of 100% in mean survival time; type: functional; conditions: read-out: MED
In short: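 Mice received a standard blood-induced P. berghei inoculum and were then treated with one subcutaneous dose of compound suspended in peanut oil. The minimum active dose is the lowest dose that raised mean survival time by 100%.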

Pediococcus [8] = test: Fold increase in resistance, ratio of IC50 for chlorguanide triazine-resistant Pediococcus cerevisiae ATCC 808 to IC50 for sensitive Pediococcus cerevisiae ATCC 808; type: functional; in short: as §1
Escherichia coli [9] = test: Antibacterial activity against sensitive Escherichia coli ATCC 10536 assessed as reduction in growth in presence of p-aminobenzoic acid; type: functional, organism-based
In short: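 Reversal test. Drug inhibition was challenged with PABA in Sahyun et al. medium plus 0.6% acid-hydrolyzed casein. Growth read as turbidity on a Klett-Summerson colorimeter. Scored as reversal or nonreversal of the drug inhibition.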

Pediococcus [10] = test: Antibacterial activity against sensitive Pediococcus cerevisiae ATCC 808 assessed as reduction in growth in presence of 0.001 ug/ml folinic acid; type: functional; in short: as §4
Lacticaseibacillus casei [11] = test: Antibacterial activity against sensitive Lactobacillus casei ATCC 7469 assessed as reduction; type: functional, organism-based; in short: as §3
Enterococcus faecium [12] = test: Antibacterial activity against sensitive Streptococcus faecium ATCC 8043 assessed as reduction in growth; type: functional, organism-based; in short: as §3
[13] = Antibacterial activity against chlorguanide triazine-resistant Pediococcus cerevisiae ATCC 808 assessed as reduction in growth; type: functional; in short: as §3
Enterococcus faecium [14] = test: Antibacterial activity against chlorguanide triazine-resistant Streptococcus faecium ATCC 8043 assessed as reduction in growth; type: functional, organism-based; in short: as §3
Enterococcus faecium [15] = test: Antibacterial activity against sensitive Streptococcus faecium ATCC 8043 assessed as reduction in growth in presence of 0.002 ug/ml folic acid; type: functional, organism-based; in short: as §2
Enterococcus faecium [16] = test: Fold increase in resistance, ratio of IC50 for chlorguanide triazine-resistant Streptococcus faecium ATCC 8043 to IC50 for sensitive Streptococcus faecium ATCC 8043; type: functional
In short: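 Resistant S. faecium substrain raised by serial transfer in increasing chlorguanide triazine. IC50 (µM, 50% growth inhibition by turbidity) was found for resistant and parent strains in folic acid (0.002 µg/ml) medium. Fold increase taken as IC50 resistant / IC50 sensitive.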

Enterococcus faecium [17] = test: Antibacterial activity against chlorguanide triazine-resistant Streptococcus faecium ATCC 8043 assessed as reduction in growth in presence of 0.002 ug/ml folic acid; type: functional, organism-based; in short: as §3
Lacticaseibacillus casei [18] = test: Antibacterial activity against chlorguanide triazine-resistant Lactobacillus casei ATCC 7469 assessed as reduction in growth in presence of 0.001 ug/ml folic acid; type: functional, organism-based; in short: as §3

SMILES | Ratio IC50 (Lacticaseibacillus casei [1]) | MCD (Plasmodium berghei [2]) | inhibition (Lacticaseibacillus casei [3]) | IC50 (Lacticaseibacillus casei [4]) | IC50 [5] | IC50 (Escherichia coli [6]) | minimal effective dose (Plasmodium berghei [7]) | Ratio IC50 (Pediococcus [8]) | inhibition (Escherichia coli [9]) | inhibition (Pediococcus [10]) | IC50 (Lacticaseibacillus casei [11]) | IC50 (Enterococcus faecium [12]) | IC50 [13] | IC50 (Enterococcus faecium [14]) | inhibition (Enterococcus faecium [15]) | Ratio IC50 (Enterococcus faecium [16]) | inhibition (Enterococcus faecium [17]) | inhibition (Lacticaseibacillus casei [18])
Nc1ccc(S(=O)(=O)c2ccc(N)cc2)cc1 [DAPSONE] | 0.24 | 40 mg/kg | Active | 75 µM | 105 µM | 137 µM | 20 mg/kg | >4 | inactive | Active | 314 µM | > 4000 µM | > 400 µM | > 4000 µM | – | – | – | –
CCOC(=O)c1cnc(S)nc1O | 0.19 | 320 mg/kg | Active | 574 µM | > 5000 µM | > 5000 µM | 40 mg/kg | – | – | – | 3000 µM | > 5000 µM | – | > 5000 µM | – | – | – | –
CCN(CC)CCNc1nc(C(Cl)(Cl)Cl)nc2cc(Cl)ccc12 | 0.27 | 320 mg/kg | Active | 8 µM | 32 µM | 50 µM | 160 mg/kg | 1 | Active | Active | 30 µM | 76 µM | 35 µM | 67 µM | Active | 0.9 | – | –
CCN(CC)CCNc1nc(Nc2ccc(Cl)c(Cl)c2)nc2ccccc12 | 0.4 | – | Active | 5 µM | 6.5 µM | 11 µM | – | 1 | Active | Active | 12 µM | 31 µM | 8.2 µM | 61 µM | Active | 2 | – | –
COc1cc(NC(C)CCCN)c2ncccc2c1 (stereo not drawn) [PRIMAQUINE] | 2 | 160 mg/kg | Active | 1300 µM | 580 µM | – | 40 mg/kg | 1 | – | Active | 630 µM | 1200 µM | 540 µM | 3000 µM | Active | 3 | – | –
Nc1nc(N)c2c(ccc3cc(Br)ccc32)n1 | 0.06 | >640 mg/kg | inactive | 0.06 µM | 0.04 µM | 4.8 µM | 640 mg/kg | 7.5 | Active | inactive | 1 µM | 0.006 µM | 0.3 µM | 0.7 µM | inactive | 117 | inactive | inactive
NC1(C(=O)O)CCCC1 [CYCLOLEUCINE] | – | >640 mg/kg | – | > 7700 µM | > 7700 µM | > 7700 µM | > 640 mg/kg | – | – | – | > 7700 µM | > 7700 µM | – | > 7700 µM | – | – | – | –
CCN(CC)CCCC(C)Nc1ccnc2cc(Cl)ccc12 (stereo not drawn) [CHLOROQUINE] | 1 | 80 mg/kg | Active | 6000 µM | 2500 µM | – | 20 mg/kg | 1 | – | Active | 6400 µM | 6600 µM | 2500 µM | 7500 µM | Active | 1 | – | –
